Bioassay records (PubChem)
Only some compounds are listed: those with a hit (about 3.8% of all), similar ones and a draw of the others.
KCNK3 block: human KCNK3 channel inhibition, primary screen. O14649. CHO-KCNK3 thallium flux, FluxOR fluorescence; stronger effect = lower value. B-score at 10 µM. 340,000 tested, 0.84% active. AID 602410;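 active = B-score under library mean minus 4 SD, starting fluorescence ratio at most library mean plus 5 SD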;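 note: more negative B-score means stronger inhibition of thallium flux through KCNK3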
KCNQ1 act: human KCNQ1 channel potentiation or activation | P51787 | CHO-K1 KCNQ1, thallium flux FluxOR fluorescence; stronger effect = higher value | B-score at 10 µM | 310,000 tested, 0.35% active;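 active = fluorescence ratio B-score, a plate-corrected score, at least three library SD, with initial intensity B-score within 5 SD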
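Schedule – 37 °C overnight plating, 90-min dark dye load, 20-min compound pretreatment · System – stable KCNQ1 CHO-K1 line · Probe or stimulus – thallium- and potassium-containing depolarizing buffer · Measured by – kinetic FluxOR fluorescence, 10 s baseline plus 110 s post-stimulus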
hERG rescue: compounds protecting human hERG from proarrhythmic drug block. Q12809. activation (rescue from dofetilide block), less the hit threshold, % at 10 µM. CHO-hERG, FluxOR thallium flux, dofetilide IC70 present. 310,000 tested, 0.51% active;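 active = activation above the mean of controls blocked by dofetilide plus 5 SD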;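 note: thallium influx through hERG after potassium depolarization seen as dye fluorescence rise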
KCNQ1 inh: human KCNQ1 channel inhibition; P51787; CHO-K1 KCNQ1, FluxOR thallium flux fluorescence; stronger effect = higher value; B-score at 10 µM; 310,000 tested, 1.3% active; AID 2642;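 active = compounds whose thallium flux B-score, printed positive for inhibition, exceeds three library SD while starting fluorescence stays within three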;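 note: channel opened by potassium depolarization with thallium stimulus after 20 min compound exposure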
KCNK9 block: blocks the human KCNK9 two-pore domain potassium channel. Q9NPC2. HEK293 KCNK9, FluxOR thallium flux fluorescence; stronger effect = lower value. B-score at 10 µM. 310,000 tested, 1.2% active. AID 488922;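 active = ratio B-score over 3 SD below the library mean, with starting fluorescence within 5 SD of its mean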;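 note: negative B-score means less thallium flux so channel inhibition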
Kir21 block: Kir2.1 (mouse) channel inhibition. P35561. HEK293-Kir2.1, FluxOR thallium flux fluorescence; stronger effect = lower value. B-score at 10 µM. 310,000 tested, 0.85% active;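 active = fluorescence ratio B-score at or below minus 3 SD of library scores, with starting-brightness B-score within 2 SD, cut at about -4.2 in these data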;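 note: channel flux triggered by added potassium and thallium sulfate stimulus; B-score of peak minus minimum fluorescence over baseline after thallium stimulus; more negative B-score means stronger Kir2.1 block with less thallium influx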
Target sequence (P35561 whole entry, looked up): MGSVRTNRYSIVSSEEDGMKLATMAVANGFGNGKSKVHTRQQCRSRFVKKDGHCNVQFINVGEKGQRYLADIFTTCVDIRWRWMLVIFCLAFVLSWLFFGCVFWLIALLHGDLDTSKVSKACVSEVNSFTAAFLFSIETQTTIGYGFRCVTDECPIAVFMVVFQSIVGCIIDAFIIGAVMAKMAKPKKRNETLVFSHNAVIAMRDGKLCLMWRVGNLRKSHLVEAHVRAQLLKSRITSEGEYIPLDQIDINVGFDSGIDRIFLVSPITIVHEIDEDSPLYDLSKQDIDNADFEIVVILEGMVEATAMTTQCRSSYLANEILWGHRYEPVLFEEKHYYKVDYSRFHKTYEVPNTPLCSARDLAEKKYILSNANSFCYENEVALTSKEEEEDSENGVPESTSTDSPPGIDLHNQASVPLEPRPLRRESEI
KCNQ1 block val: reconfirmed blocker of the human KCNQ1 potassium channel | shares compounds with KCNQ1 inh | KCNQ1 cell line, FluxOR thallium flux fluorescence | inhibition, % at 10 µM | 1,600 tested, 93% active | AID 588353;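 active = primary screen active, with duplicate mean exceeding buffer control mean plus 3 SD of buffer wells, cut at about 28% in these data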;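 note: 0% = buffer control ratio and 100% = XE991 inhibitor control ratio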
CHO Tl flux: activity in parental CHO cells lacking KCNQ1; AID 588366; parental CHO-K1, FluxOR thallium flux fluorescence ratio; stronger effect = lower value; zero means no signal rise above baseline; 1,600 tested, 21% active; shares compounds with KCNQ1 inh; fluorescence ratio (Tl flux) at 10 µM;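 active = mean of duplicate thallium-flux fluorescence ratios in parental host cells more than 5 SD below the buffer control mean, cut at about 0.38 in these data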;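 note: ratio is peak minus minimum fluorescence divided by baseline fluorescence; actives read low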
KCNQ1 APC inh: confirmation of human KCNQ1 potassium channel inhibitors by electrophysiology; 490 tested, 20% active; calls only at 10 µM; shares compounds with KCNQ1 inh; KCNQ1-CHO cells, automated patch clamp current;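 active = KCNQ1 current drop exceeding 3 SD of negative control wells, seen in both duplicate runs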;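 note: steady state current during a 2 s step from -80 to +40 mV; negative values mean current inhibition and positive values mean potentiation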
KCNQ2 spec: selectivity of KCNQ1 inhibitors: inhibition of rat KCNQ2 channel | shares compounds with KCNQ1 inh | KCNQ2 cells, FluxOR thallium flux fluorescence | inhibition, % at 10 µM | 1,600 tested, 71% active | AID 651746;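 active = mean percent inhibition of the KCNQ2 thallium signal more than 5 SD above the buffer-only control wells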;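 note: KCNQ2 expressed in CHO cells; 0% = buffer control wells and 100% = XE-991 inhibitor control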
KCNQ1-KCNE1 inh: selectivity of KCNQ1 inhibitors: inhibition of human KCNQ1/KCNE1 channel; inhibition, % at 10 µM; shares compounds with KCNQ1 inh; KCNQ1/KCNE1 cells, FluxOR thallium flux fluorescence; 1,600 tested, 77% active;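 active = mean percent inhibition of duplicate wells above the buffer-only control mean plus 3 SD of those controls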;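 note: 0% = buffer only wells and 100% = XE-991 inhibitor control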
* = called active by the depositor; i = inactive; · = not tested or not shown; + = active, no number.

SMILES	KCNK3 block	KCNQ1 act	hERG rescue	KCNQ1 inh	KCNK9 block	Kir21 block	KCNQ1 block val	CHO Tl flux	KCNQ2 spec	KCNQ1-KCNE1 inh	others
CC(C)N1CCN(Cc2cn[nH]c2C2CCCCC2)CC1CCO (centres undefined)	i	i	-11.2	i	i	-0.51	·	·	·	·
Fc1ccc(OCc2nc(-c3ccc(Br)o3)no2)c(F)c1	i	i	-6.9	i	i	-0.18	·	·	·	·
CCC(CC)C(=O)Nc1nnc(S(=O)(=O)Nc2ccccc2C)s1	i	i	-5.9	i	i	2.11	·	·	·	·
CCCSc1nsc(NC(=O)Nc2ccc(F)cc2F)n1	i	i	-4.5	11*	i	2.34	58.5*	0.541	i	i
O=C(Nc1cccc(Cl)c1)Nc1nccs1	i	i	-5.9	7*	i	1.72	69.5*	0.539	i	41.5%*
COc1cc(C(=O)N=c2sc3c(C)ccc(OC)c3n2C)cc(OC)c1OC	i	i	-8.9	i	i	0.12	·	·	·	·
O=C(CN1CCN(c2ccc(O)cc2)CC1)Nc1ccc2c(c1)OCCCO2	i	·	·	·	·	·	·	·	·	·
Cc1ccc(O)c(-c2cc(C(F)(F)C(F)F)[nH]n2)c1	i	i	-15.5	6*	i	1.8	93.0*	0.511	104.7%*	129.0%*	KCNQ1 APC inh=+
COc1ccc2nc(NC(=O)Nc3ccccc3)sc2c1	i	i	-7.4	i	i	0.05	·	·	·	·
COc1ccc(-c2csc3ncnc(N4CCN(S(=O)(=O)c5cccs5)CC4)c23)cc1	i	i	-20.6	8*	i	0.14	84.0*	0.427	100.0%*	76.0%*
Cc1ccc(NC(=O)COc2cccc(C)c2C)cc1S(=O)(=O)N1CCCCCC1	i	i	-14.2	6*	i	0.64	85.0*	0.427	119.3%*	134.5%*
COc1ccc(F)cc1CN1CCN(c2ncnc3scc(-c4ccccc4)c23)CC1	i	i	-10.0	7*	i	-1.3	117.0*	0.406	113.7%*	153.0%*	KCNQ1 APC inh=i
Cc1cc(-c2ccc(S(=O)(=O)N(C)c3ccc(C)c(C)c3)s2)on1	i	i	-6.5	9*	i	0.7	128.0*	0.342*	142.7%*	150.5%*
CCc1ccc(S(=O)(=O)N/N=C\c2ccc3c(c2)OCO3)cc1	i	i	-6.7	i	i	1.02	·	·	·	·
CC(=O)Nc1ccc(N(C(=O)c2ccco2)C(C(=O)NC2CCCCC2)c2ccccc2)cc1 (centres undefined)	i	i	-5.6	i	i	0.8	·	·	·	·
COc1cccc(C(=O)Nc2ccc(Cl)c(C(F)(F)F)c2)c1	i	i	-14.7	9*	i	-0.06	136.0*	0.373*	130.0%*	78.0%*
COc1cccc(C2CC(c3cccs3)=NN2C(=O)CSc2nc3c(cnn3-c3ccc(F)cc3)c(=O)[nH]2)c1OC (centres undefined)	i	i	-7.0	15*	i	1.41	116.0*	0.421	70.7%*	85.0%*	KCNQ1 APC inh=i
CN(Cc1cccnc1)C(=O)c1cc(COc2ccc3c(c2)CCCC3)on1	i	i	-20.8	7*	i	-0.04	115.0*	0.438	81.0%*	45.5%*	KCNQ1 APC inh=i
